Our source for the inhibition values is ChEMBL document CHEMBL3244074, “2-Indanpropionic acids: structural leads for prostaglandin F2alpha antagonist development” (J Med Chem, 1979).

The source made the active and inactive calls. No cut-off for these calls is given here.

What all share (type): tissue-based
The target of test [1] is Prostaglandin F2-alpha receptor (Mus musculus) (UniProt P43117). Put plainly: Antagonist activity at prostaglandin F2-alpha receptor in isolated Albino mouse ileum assessed as inhibition of PGF2alpha-induced spasmogenic effect at 10^-3 M preincubated for 3 mins followed by PGF2alpha challenge relative to control. Summed up:
(§1)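 This used female albino mouse ileum (20-25 g animals, killed by cervical dislocation), recorded isotonically under 200 mg tension at 37 °C after 30-min equilibration. A control PGF2α contraction was obtained and the bath washed three times. Compound was applied for 3 min before PGF2α challenge, and the contraction was recorded. Washing three times after 5 min was followed by a repeat PGF2α control response.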

Test [2] shares this target. Put plainly: Antagonist activity at prostaglandin F2-alpha receptor in isolated Albino mouse ileum assessed as inhibition of KCl-induced spasmogenic effect at. The essentials: (§2)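 Ileum sections were taken from female albino mice (20-25 g) killed by cervical dislocation and mounted in 37 °C baths under 200 mg tension, with isotonic contraction recording after a 30-min equilibration. A control contraction to KCl (54 mM bath) was followed by three washes. Compound was left on the tissue for 3 min, then KCl was re-added and the contraction recorded. After 5 min the tissue was washed three times and the control response repeated.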

The target is the same in test [3]. Nature of the test: Antagonist activity at prostaglandin F2-alpha receptor in isolated Albino mouse ileum assessed as inhibition of acetylcholine-induced spasmogenic effect preincubated for 3 mins followed by acetylcholine challenge followed by compound washout. Summed up:
(§3)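 Mouse ileum came from female albinos (20-25 g) killed by cervical dislocation and was held under 200 mg tension in 37 °C baths for isotonic recording, with 30-min equilibration. A control acetylcholine contraction was obtained, then three washes. Compound was in contact for 3 min before acetylcholine challenge and contraction recording. After 5 min there were three washes and the control response was redetermined.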

The target is the same in test [4]. Nature of the test: Antagonist activity at prostaglandin F2-alpha receptor in isolated Albino mouse ileum assessed as inhibition of KCl-induced spasmogenic effect preincubated for 3 mins followed by KCl challenge followed by compound washout. The essentials: as §2
For test [5] the target is unchanged. Nature of the test: Antagonist activity at prostaglandin F2-alpha receptor in isolated Albino mouse ileum assessed as inhibition of PGF2alpha-induced spasmogenic effect preincubated for 3 mins followed by PGF2alpha challenge followed by compound washout. Summed up:
as §1

Test [6] has the same target. Nature of the test: Antagonist activity at prostaglandin F2-alpha receptor in isolated Albino mouse ileum assessed as inhibition of KCl-induced spasmogenic effect at 5X10'-5 M preincubated for 3 mins followed by KCl challenge relative to control. The essentials:
as §2

Test [7] has the same target. Nature of the test: Antagonist activity at prostaglandin F2-alpha receptor in isolated Albino mouse ileum assessed as inhibition of PGF2alpha-induced spasmogenic effect at 5X10'-5 M preincubated for 3 mins followed by PGF2alpha challenge relative to control. The essentials:
as §1

Test [8] has the same target. Put plainly: Antagonist activity at prostaglandin F2-alpha receptor in isolated Albino mouse ileum assessed as inhibition of acetylcholine-induced spasmogenic effect at. Summed up: as §3
Test [9] has the same target. Put plainly: Antagonist activity at prostaglandin F2-alpha receptor in isolated Albino mouse ileum assessed as inhibition of KCl-induced spasmogenic effect at 3X10'-5 M preincubated for 3 mins followed by KCl challenge relative to control. The essentials: as §2
The target is the same in test [10]. Nature of the test: Antagonist activity at prostaglandin F2-alpha receptor in isolated Albino mouse ileum assessed as inhibition of PGF2alpha-induced spasmogenic effect at 10^-4 M preincubated for 3 mins followed by PGF2alpha challenge relative to control. The essentials: as §1
Test [11] shares this target. Put plainly: Antagonist activity at prostaglandin F2-alpha receptor in isolated Albino mouse ileum assessed as inhibition of acetylcholine-induced spasmogenic effect at 3X10'-5 M preincubated for 3 mins followed by acetylcholine challenge relative to control. Summed up: as §3
Test [12] shares this target. Nature of the test: Antagonist activity at prostaglandin F2-alpha receptor in isolated Albino mouse ileum assessed as inhibition of KCl-induced spasmogenic effect at 10^-4 M preincubated for 3 mins followed by KCl challenge relative to control. Summed up: as §2
The target is the same in test [13]. Put plainly: Antagonist activity at prostaglandin F2-alpha receptor in isolated Albino mouse ileum assessed as inhibition of PGF2alpha-induced spasmogenic effect at 3X10'-5 M preincubated for 3 mins followed by PGF2alpha challenge relative to control. Summed up:
as §1

The target is the same in test [14]. Nature of the test: Antagonist activity at prostaglandin F2-alpha receptor in isolated Albino mouse ileum assessed as inhibition of acetylcholine-induced spasmogenic effect at 5X10'-5 M preincubated for 3 mins followed by acetylcholine challenge relative to control. The essentials:
as §3

For test [15] the target is unchanged. Nature of the test: Antagonist activity at prostaglandin F2-alpha receptor in isolated Albino mouse ileum assessed as inhibition of acetylcholine-induced spasmogenic effect at 10^-3 M preincubated for 3 mins followed by acetylcholine challenge relative to control. Summed up: as §3
The target is the same in test [16]. Nature of the test: Antagonist activity at prostaglandin F2-alpha receptor in isolated Albino mouse ileum assessed as inhibition of KCl-induced spasmogenic effect at 10^-3 M preincubated for 3 mins followed by KCl challenge relative to control. Summed up:
as §2

Test [17] has the same target. Nature of the test: Antagonist activity at prostaglandin F2-alpha receptor in isolated Albino mouse ileum assessed as inhibition of acetylcholine-induced spasmogenic effect at 10^-4 M preincubated for 3 mins followed by acetylcholine challenge relative to control. Summed up: as §3
Test [18] has the same target. Put plainly: Antagonist activity at prostaglandin F2-alpha receptor in isolated Albino mouse ileum assessed as inhibition of PGF2alpha-induced spasmogenic effect at. Summed up: as §1

Sequence of Prostaglandin F2-alpha receptor (Mus musculus) (P43117 whole entry): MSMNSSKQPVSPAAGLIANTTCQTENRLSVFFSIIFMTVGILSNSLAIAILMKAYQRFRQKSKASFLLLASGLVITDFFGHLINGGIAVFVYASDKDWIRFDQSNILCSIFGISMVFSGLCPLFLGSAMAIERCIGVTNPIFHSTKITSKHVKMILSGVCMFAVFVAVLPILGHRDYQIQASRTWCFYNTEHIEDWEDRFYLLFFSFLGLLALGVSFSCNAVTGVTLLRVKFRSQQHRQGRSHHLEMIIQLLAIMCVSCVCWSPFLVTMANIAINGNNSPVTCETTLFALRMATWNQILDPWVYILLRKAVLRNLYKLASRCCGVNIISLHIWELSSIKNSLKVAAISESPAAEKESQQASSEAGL

For the compound `CCCC1(CCC(=O)O)Cc2cc(OCc3ccccc3)c(OCc3ccccc3)cc2C1=O` (centres undefined), the inhibition entry in test [1], in test [2], in [8], in test [10], in [15] and in test [16] was “Active” in each case. In addition, the inhibition result in test [18] was “Active”. Moreover, the inhibition entry in test [3], in test [4] and in test [5] was “inactive” each time. The inhibition in [6] is 50%; in test [7] it was 90%; in test [9], 40%; in test [11], below 20%; in test [12], 70%; in test [13], 80%. In addition, the inhibition stood at 35% in test [14] and 70% in test [17].

With `CCCC1(CCC(=O)O)Cc2ccc(OC)cc2C1=O` (centres undefined), the inhibition result in test [1], in test [15] and in [16] was “Active” throughout. Also, the inhibition result in test [2], in test [3], in [4], in test [5], in [8] and in test [12] was “inactive” in each case. Further, the inhibition result in test [17] and in test [18] was “inactive” in each case. Also, the inhibition in [10] is 20%.

`CCCC1(CCC(=O)O)Cc2cc3c(cc2C1)OCO3`: the inhibition entry in test [1], in test [15] and in test [16] was “Active” in each case. Besides, the inhibition entry in test [2], in [3], in [4], in [5], in test [8] and in test [12] was “inactive” in each case. For the same compound, the inhibition result in test [17] and in test [18] was “inactive” throughout. The inhibition in test [10] was 20%.

For the compound `CCCC1(CCC(=O)O)Cc2cc3c(cc2C1=O)OCO3` (centres undefined), the inhibition entry in test [1], in [15] and in test [16] was “Active” in each case. The inhibition entry in test [2], in test [3], in test [4], in [5], in test [8] and in [12] was “inactive” throughout. Also, the inhibition result in [17] and in test [18] was “inactive” in each case. For the same compound, the inhibition in test [10] is 20%.
